Laboratory results reported in ChEMBL document CHEMBL1145542, “Discovery of a new class of potent, selective, and orally bioavailable CRTH2 (DP2) receptor antagonists for the treatment of allergic inflammatory diseases” (J Med Chem, 2008).
Calls of active or inactive are those of the source. The rule behind the calls is not given here.

Tests used:
[1] = biological target: T1, Prostaglandin D2 receptor 2 (Homo sapiens, UniProt Q9Y5Y4); experiment: Displacement of [3H]PGD2 from human CRTH2 receptor expressed in CHO cells; type: cell-based
T1 sequence (Q9Y5Y4 whole entry): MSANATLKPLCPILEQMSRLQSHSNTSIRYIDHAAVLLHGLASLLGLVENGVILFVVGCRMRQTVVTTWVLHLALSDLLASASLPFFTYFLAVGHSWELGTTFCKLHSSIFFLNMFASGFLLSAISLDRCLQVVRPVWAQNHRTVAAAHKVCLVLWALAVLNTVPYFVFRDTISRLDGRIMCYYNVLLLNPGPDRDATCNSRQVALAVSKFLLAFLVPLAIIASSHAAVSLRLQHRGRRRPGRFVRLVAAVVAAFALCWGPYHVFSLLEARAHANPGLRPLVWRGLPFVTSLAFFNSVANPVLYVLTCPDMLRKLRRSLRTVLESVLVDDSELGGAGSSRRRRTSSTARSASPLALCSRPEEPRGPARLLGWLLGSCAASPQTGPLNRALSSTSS
In short: (§1)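 Scintillation proximity competition assay: 2–5 µg human or mouse CRTH2 membranes (nitrogen-cavitation, differential centrifugation) with WGA-SPA beads and 1.5 nM [3H]PGD2 in 10 mM HEPES/KOH pH 7.4, 10 mM MnCl2, protease inhibitors, 1% Me2SO, 90 min shaking at room temperature. Nonspecific binding with 1 µM PGD2. Ki by Cheng–Prusoff, mean of ≥3 independent experiments.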

[2] = biological target: T2, Prostaglandin D2 receptor 2 (Homo sapiens) (UniProt Q9Y5Y4); experiment: Inverse agonistic activity at human CRTH2 receptor expressed in CHO cell membrane by [35S]GTP-gamma-S binding assay; type: functional, cell membranes
T2 sequence (whole entry): T1 sequence (Q9Y5Y4 whole entry)
In short: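 [35S]GTPγS binding at 30 °C on 10 µg human CRTH2 membranes in 20 mM HEPES/KOH pH 7.4, 10 mM MgCl2, 10 µg/mL saponin, 3 µM GDP, 150 mM NaCl, 2% Me2SO. PGD2 preincubation 10 min (antagonist mode: 80 nM PGD2), then 0.15 nM [35S]GTPγS for 30 min. Nonspecific binding with 10 µM GTPγS; stopped by centrifugation, scintillation counting.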

[3] = biological target: T3, Prostaglandin D2 receptor 2 (Mus musculus, UniProt Q9Z2J6); experiment: Displacement of [3H]PGD2 from mouse CRTH2 receptor expressed in HEK293 cells; type: cell-based; in short: as §1
T3 sequence (Q9Z2J6 whole entry): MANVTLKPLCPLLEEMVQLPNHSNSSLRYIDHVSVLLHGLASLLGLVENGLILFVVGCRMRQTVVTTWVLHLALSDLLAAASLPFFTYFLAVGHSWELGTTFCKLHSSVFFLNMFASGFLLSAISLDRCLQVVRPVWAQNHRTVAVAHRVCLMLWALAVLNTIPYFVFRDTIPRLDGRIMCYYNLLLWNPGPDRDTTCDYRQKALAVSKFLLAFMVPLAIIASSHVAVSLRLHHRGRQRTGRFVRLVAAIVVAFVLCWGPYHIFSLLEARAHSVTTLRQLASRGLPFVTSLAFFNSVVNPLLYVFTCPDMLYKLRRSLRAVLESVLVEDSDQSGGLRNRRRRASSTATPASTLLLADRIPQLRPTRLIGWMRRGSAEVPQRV

[4] = Intrinsic clearance per mg of protein in human liver microsomes at 3 uM; type: ADME, Microsome
In short: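 Rat or human liver microsomes (0.5 mg/mL final) in 0.1 M phosphate pH 7.4 with 3 µM compound (1% DMSO), preincubated at 37 °C, started with 1 mM NADPH. Quenched with cold acetonitrile at 0, 15, 30, 45 min; LC/MS-MS of compound disappearance gives intrinsic clearance.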

[5] = Apparent permeability across human Caco-2 cell membrane at 10 uM; type: ADME, cell-based
In short: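 Caco-2 monolayers grown 21 days on Transwell filters; TEER above 800 ohm·cm² required. 10 µM test compound in HBSS added apically (A to B) or basolaterally (B to A), 2 h at 37 °C. Both compartments sampled, analysed by LC/MS-MS.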

[6] = Lipophilicity, log D of the compound; type: physicochemical; details: octanol/water
[7] = AUC (0 to last t) in rat at 1 mg/kg, iv; type: ADME, organism-based; design: time 0 - last, dose 1 mg/kg, route intravenous; details: plasma
In short: (§2)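 Male Sprague–Dawley or Janvier rats, three per route, dosed by oral gavage or iv bolus. Serial blood drawn through an indwelling carotid catheter up to 24 h post dose. Plasma pooled by time point, analysed by LC-MS/MS; non-compartmental analysis.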

[8] = AUC (0 to last t) in rat at 5 mg/kg, po; type: ADME, organism-based; design: time 0 - last, dose 5 mg/kg, route oral; details: plasma; in short: as §2
[9] = Oral bioavailability in rat at 5 mg/kg; type: ADME, organism-based; details: in vivo; in short: as §2
[10] = Cmax in rat at 1 mg/kg, iv; type: ADME, organism-based; design: dose 1 mg/kg, route intravenous; details: in vivo; in short: as §2
[11] = Cmax in rat at 5 mg/kg, po; type: ADME, organism-based; design: dose 5 mg/kg, route oral; details: in vivo; in short: as §2
[12] = Tmax in rat at 1 mg/kg, iv; type: ADME, organism-based; design: dose 1 mg/kg, route intravenous; details: in vivo; in short: as §2
[13] = Tmax in rat at 5 mg/kg, po; type: ADME, organism-based; design: dose 5 mg/kg, route oral; details: in vivo; in short: as §2
[14] = Half life in rat at 1 mg/kg, iv; type: ADME, organism-based; design: dose 1 mg/kg, route intravenous; details: in vivo; in short: as §2
[15] = Half life in rat at 5 mg/kg, po; type: ADME, organism-based; design: dose 5 mg/kg, route oral; details: in vivo; in short: as §2
[16] = Clearance in rat at 1 mg/kg, iv; type: ADME, organism-based; design: dose 1 mg/kg, route intravenous; details: in vivo; in short: as §2
[17] = Volume of distribution at steady state in rat at 1 mg/kg, iv; type: ADME, organism-based; design: dose 1 mg/kg, route intravenous; details: in vivo, read-out: Vdss; in short: as §2

Compound | Ki [1] [nM] | Activity [2] | Ki [3] [nM] | microsomal CLint at 3 µM [4] [µL/min/mg] | Papp at 10 µM [5] [×10⁻⁶ cm/s] | logD [6] | AUC(0-t) [7] [ng·h/mL] | AUC(0-t) [8] [ng·h/mL] | bioavailability [9] [%] | Cmax [10] [ng/mL] | Cmax [11] [ng/mL] | Tmax [12] [h] | Tmax [13] [h] | half-life [14] [h] | half-life [15] [h] | clearance [16] [mL/min/kg] | Vd [17] [L/kg]
O=C1CC2(C(=O)N1Cc1ccccc1)C(=O)N(Cc1nnn[nH]1)c1ccc(Cl)cc12 (stereo not drawn) | 1540 | Active |  |  |  |  |  |  |  |  |  |  |  |  |  |  | 
O=C(O)CN1C(=O)C2(CC(=O)N(Cc3cc(Cl)ccc3F)C2)c2cc(Cl)ccc21 (single isomer, unassigned; form 1) | 13 |  | 88 | 3 | 1.8 | -0.4 | 1390 | 319 | 5 | 5060 | 55 | 0 | 1.5 | 0.9 | 8 | 11.7 | 0.3
